Results: ChEMBL document CHEMBL3779830, “Diterpenoids from the Roots of Euphorbia fischeriana with Inhibitory Effects on Nitric Oxide Production” (J Nat Prod, 2016)

Key:
RAW264.7 [1] = experiment: Inhibition of LPS-induced nitric oxide production in mouse RAW264.7 cells after 24 hrs by Griess assay; assay type: functional, cell-based; settings: RAW264.7, 24 h
Procedure, shortened: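 RAW 264.7 cells seeded at 2 × 10^6 cells/mL and stimulated with 1 μg/mL LPS, with or without compounds, for 24 h at 37 °C. Cell-free supernatant was mixed 1:1 with Griess reagent (2% sulfanilamide in 5% phosphoric acid plus 0.2% N-(1-naphthyl)ethylenediamine). Nitrite was read at 550 nm against sodium nitrite standards. Aminoguanidine and indomethacin were positive controls. Means ± SD from triplicate experiments.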

RAW264.7 [2] = experiment: Cytotoxicity against mouse RAW264.7 cells assessed as cell viability at nitric oxide IC50 level by MTT assay; assay type: cell-based
Procedure, shortened: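 Viability was read by MTT colorimetric assay on the cells remaining after the NO assay. That assay seeded RAW 264.7 cells at 2 × 10^6 cells/mL and stimulated them with 1 μg/mL LPS, with or without compounds, for 24 h at 37 °C.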

IC50 (RAW264.7 [1]) [µM] | SMILES | Activity (RAW264.7 [2])
– | C=C[C@]1(C)CC[C@]2(C)[C@H](CC[C@H]3[C@@](C)(CO)C(=O)C=C[C@]32O)C1 | Non-toxic
> 20 | C=C[C@]1(C)CC[C@@]2(C)C3=CC(=O)O[C@@H]3C(C)(C)C[C@H](O)[C@@H]2C1 | Non-toxic
5.6 | CC1=C2[C@H](OC1=O)[C@H](O)[C@H]1[C@]3(C)CCCC(C)(C)[C@H]3CC[C@@]1(O)[C@H]2O | Non-toxic
> 20 | CC1=C2[C@@H](O)[C@@]3(O)CC[C@@H]4C(C)(C)CCC[C@@]4(C)[C@@H]3[C@@H](O)[C@H]2OC1=O | Non-toxic
12.6 | CC1=C2[C@H]3O[C@]34CC[C@@H]3C(C)(C)CCC[C@@]3(C)[C@@H]4[C@@H](O)[C@H]2OC1=O | Non-toxic
> 20 | CC1=C2[C@@H](O)C3=C([C@@H](O)[C@H]2OC1=O)[C@]1(C)CCCC(C)(C)[C@H]1CC3 | Non-toxic
> 20 | CC1=C2[C@@H](O)C3=CC[C@@H]4C(C)(C)CCC[C@@]4(C)[C@@H]3[C@@H](O)[C@H]2OC1=O | Non-toxic
> 20 | CC1=C2C(=O)C3=C([C@@H](O)[C@H]2OC1=O)[C@]1(C)CCCC(C)(C)[C@H]1CC3 | Non-toxic
> 20 | CC1=C2C=C3CC[C@@H]4C(C)(C)CCC[C@@]4(C)[C@@H]3[C@H](O)[C@H]2OC1=O | Non-toxic
> 20 | CC1=C2C=C3[C@@H](O)C[C@@H]4C(C)(C)CCC[C@@]4(C)[C@@H]3[C@@H](O)[C@H]2OC1=O | Non-toxic
> 20 | C=C1C[C@@]23CC[C@@H]4C(C)(C)C(=O)CC[C@@]4(C)[C@@H]2C[C@@H]1[C@@H](O)C3=O | Non-toxic
9.4 | C[C@H]1C[C@]2(OC(=O)/C=C/c3ccccc3)C(=O)/C(CO)=C/[C@@H]3[C@H](CC[C@@]4(C)O[C@H]4[C@H]2[C@H]1O)C3(C)C | Non-toxic
12.5 | COc1ccc2c(c1)c(CC(=O)O)c(C)n2C(=O)c1ccc(Cl)cc1 [INDOMETHACIN] | –

SMILES | IC50 (RAW264.7 [1]) [µM] | Activity (RAW264.7 [2])
C=C[C@]1(C)CC[C@@]2(C)c3cc(O)c(O)c(C)c3CC[C@@H]2C1 | 7.4 | Non-toxic
CC1=C[C@]23C(=O)[C@@H](C=C(CO)[C@@H](O)[C@]2(O)[C@H]1O)[C@H]1[C@@H](C[C@H]3C)C1(C)C [INGENOL] | > 20 | Non-toxic
N=C(N)NN [PIMAGEDINE] | 18.7 | –
